Data as given in ChEMBL document CHEMBL1649566, “In vitro activity of antifolate and polymorphism in dihydrofolate reductase of Plasmodium falciparum isolates from the Kenyan coast: emergence of parasites with Ile-164-Leu mutation” (Antimicrob Agents Chemother, 2009).

Columns and labels:
Assay type in all cases: functional, organism-based
Plasmodium falciparum [1] = test: Antimalarial activity against pyrimethamine-resistant Plasmodium falciparum V1S expressing DHFR quadruple mutant with point mutations at codons 108, 51, 59 and 164 gene by [3H]hypoxanthine incorporation assay
Plasmodium falciparum [2] = test: Antimalarial activity against Plasmodium falciparum Kenyan isolates expressing DHFR Ser108Asn, Asn51Ile and Cys59Arg triple mutant by [3H]hypoxanthine incorporation assay
Outline: (§1)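 Kenyan isolates (Kilifi, 2006–2008) adapted to long-term in vitro culture; dhfr codons 108, 51, 59, 164 genotyped by PCR-RFLP. Cultured in RPMI 1640 with 10% human serum, 25 mM bicarbonate, 2 mM glutamine, 25 mM HEPES, 5 nM para-aminobenzoic acid, 23 nM folic acid, in washed human erythrocytes. Graded drug concentrations; [3H]hypoxanthine incorporation; IC50 by nonlinear regression of dose-response.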

Plasmodium falciparum [3] = test: Antimalarial activity against Plasmodium falciparum isolate Kil-164 expressing DHFR Ser108Asn, Asn51Ile, Cys59Arg and Ile164Leu quadruple mutant by [3H]hypoxanthine incorporation assay; outline: as §1
Plasmodium falciparum [4] = test: Antimalarial activity against pyrimethamine-sensitive Plasmodium falciparum 3D7 expressing wild type DHFR by [3H]hypoxanthine incorporation assay
Plasmodium falciparum [5] = test: Antimalarial activity against Plasmodium falciparum Kenyan isolates expressing DHFR Ser108Asn and Cys59Arg or Ser108Asn and Asn51Ile double mutant by [3H]hypoxanthine incorporation assay; outline: as §1
Plasmodium falciparum [6] = test: Antimalarial activity against Plasmodium falciparum Kenyan isolates by [3H]hypoxanthine incorporation assay

Structure (SMILES)	IC50 (Plasmodium falciparum [1]) [nM]	IC50 (Plasmodium falciparum [2]) [nM]	IC50 (Plasmodium falciparum [3]) [nM]	IC50 (Plasmodium falciparum [4]) [nM]	IC50 (Plasmodium falciparum [5]) [nM]	IC50 (Plasmodium falciparum [6]) [nM]
CC1(C)N=C(N)N=C(N)N1OCCCOc1cc(Cl)c(Cl)cc1Cl	0.063	0.1	0.012	0.015	0.069	0.072
CC1(C)N=C(N)N=C(N)N1c1ccc(Cl)c(Cl)c1 [CHLORCYCLOGUANIL]	92.3	40	87.7	0.011	38.1	37.8
CN(Cc1cnc2nc(N)nc(N)c2n1)c1ccc(C(=O)N[C@@H](CCC(=O)O)C(=O)O)cc1 [METHOTREXATE]	40	83.6	56.6	49.9	84.9	83.6
CCc1nc(N)nc(N)c1-c1ccc(Cl)cc1 [PYRIMETHAMINE]	6930	–	–	3.9	–	733
COc1cc(Cc2cnc(N)nc2N)cc(OC)c1OC [TRIMETHOPRIM]	102000	33700	155000	407	9310	29700
COc1cc(NCc2ccc3nc(N)nc(N)c3c2C)cc(OC)c1OC [TRIMETREXATE]	24.8	20.9	44.7	1.9	40.9	30
